Values after ≈ are worked out from the molar mass of the structure shown.
Tests used:
[1] = Saturated solubility of AG-CDs binary formulations; format: physicochemical; conditions: distilled water
Summary of the method: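 Binary complexes were made by grinding. γ-CD was dissolved in distilled water, compound added at 1:1 or 1:2 molar ratio, and the mix ground 2 h to a paste. The paste was dried at 50 °C under vacuum, pulverised and passed through an 80-mesh sieve.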

[2] = Dissolution study; format: physicochemical; conditions: different pH media, 150 mg AG in 1000 ml, 75 rpm, 37 °C, up to 60 min
Summary of the method: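 USP-type paddle method (Ch.P 2015 Apparatus II) at 75 rpm and 37 ± 0.5 °C. Medium was 1000 ml of distilled water, 0.1 mol/l HCl, pH 6.8 phosphate buffer or 1% SDS. Pure compound or formulations were added at 150 mg compound-equivalent. Aliquots were drawn at 5, 10, 15, 20, 30, 45 and 60 min and replaced with fresh medium. Samples were filtered through 0.45 µm and assayed by HPLC.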

[3] = Transwell transport study in MDCK-MDR1 monolayer; format: in vitro ADME, canine; conditions: dog
Summary of the method: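 MDCK-MDR1 cells were seeded at 5 × 10^5 cells/well on 0.4 µm polycarbonate inserts and cultured 7 d; medium was changed every other day, then daily after day 4. Only monolayers with TEER above 140 ohms were used. Monolayers were equilibrated 30 min in HBSS at 37 °C. […] Receiver samples were taken at 15–120 min for HPLC. Papp = (ΔR/Δt)/(S·C0), with S 4.71 cm2; the efflux ratio was calculated from Papp.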

[4] = In vivo pharmacokinetic study after oral administration; parameters: species or system Sprague-Dawley rats; conditions: male, Sprague-Dawley, rat, plasma, 40 mg/kg
[5] = Physiologically based absorption modeling; parameters: species or system rat
[6] = cited from earlier work
[7] = test system: MDCK-MDR1 cells; assay: Cellular uptake of AG with P-gp inhibitors; format: cell-based, canine; conditions: 100 µM AG, 200 µM γ-CD, 1% P-gp inhibitor, 37 °C, 90 min
Summary of the method: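 MDCK-MDR1 cells were grown in DMEM with 10% heat-inactivated FBS and 1% penicillin/streptomycin at 37 °C, 5% CO2. Cells were seeded at 5 × 10^5 cells/well and left to adhere overnight. At 80% confluence they were exposed for 90 min at 37 °C to 100 µM test compound, with or without 200 µM γ-CD plus 1% Tween 80, TPGS, P407 or Cremophor EL. Cells were washed three times in ice-cold PBS, lysed in 1% Triton X-100, and intracellular compound was measured by HPLC. […] Triplicates, mean ± SD.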

[8] = three-compartment model fitted to 5 mg/kg i.v. data of ref 35

In the case of `C=C1CC[C@@H]2[C@](C)(CO)[C@H](O)CC[C@@]2(C)[C@@H]1C/C=C1/C(=O)OC[C@H]1O` [AG, Andrographolide], the solubility [1] is reported as 74.6 µg/mL (≈ 213 µM), the “AG released (dissolution)” value [2] is reported as 17% and the Papp A→B at 120 min, 20 µM [3] is reported as 0.47 ± 0.04 ×10⁻⁶ cm/s. It also gave a Papp B→A at 120 min, 20 µM [3] of 4.9 ± 0.05 ×10⁻⁶ cm/s, an efflux ratio at 120 min, 20 µM [3] of 10.4 and an AUC(0-inf) [4] of 426 ± 76.8 ng·h/mL. For the same compound, the AUC(0-t) [4] was 351 ± 56.5 ng·h/mL, the Cmax [4] was 57.8 ± 14.8 ng/mL and the Tmax [4] was 1.33 ± 0.52 h. For the same compound, the half-life [4] was 583 ± 82.8 min, the k el [4] was 2e-05 s⁻¹ and the “Dissolution rate (constant)” value ([5]; fitted to dissolution test result, pH 6.8 PBS) was 8.87 mL/h/mg. The “Central (compartment volume)” value [5, 8] was 1460 mL, the K10 [5, 8] was 0.7518 h⁻¹ and the K12 [5, 8] was 1.29 h⁻¹. It also gave a K13 [5, 8] of 4.5125 h⁻¹, a K21 [5, 8] of 0.27 h⁻¹ and a K31 [5, 8] of 7.0938 h⁻¹. The “Periperal_2 (compartment volume)” value [5, 8] was 1000 mL, the “Peripheral_1 (compartment volume)” value [5, 8] was 6000 mL and the “Unbound fraction (plasma)” value [6] was 0.35.

In the case of “D-α-Tocopherol polyethylene glycol succinate [TPGS]”, the “Cellular uptake of AG” value [7] is reported as 1.04 nmol/mg protein.
